From PubChem BioAssay
The list is not random: actives were taken first. Their share in the collection is about 2.3%.
TRPC6 inh: inhibitors of mouse TRPC6 channel | Q61143 | HEK293-TRPC6, membrane potential dye, ACh-evoked depolarization; stronger effect = lower value | B-score at 10 µM | 310,000 compounds, 1.1% hits;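 active = B-score under library mean minus 3 SD, initial fluorescence not abnormally high, positive integrated signal ratio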;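 note: B-score derived from integrated fluorescence ratio over the kinetic read; more negative B-score means stronger inhibition of depolarization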
TRPC6 act: mouse TRPC6 channel activation; HEK293-TRPC6 membrane potential dye fluorescence; stronger effect = higher value; B-score at 10 µM; 310,000 compounds, 0.13% hits; AID 2550;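 active = B-score of the integrated fluorescence ratio above library mean plus 3 SD, and starting fluorescence ratio within library mean plus 5 SD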;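 note: higher score means more depolarization so channel activation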
TRPC4 agonist: opens the mouse TRPC4 cation channel. Q9QUQ5. HEK293 TRPC4beta/mu-opioid, Fluo4 calcium fluorescence; stronger effect = higher value. B-score at 10 µM. 310,000 compounds, 0.49% hits. AID 2237;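 active = B-score above 5 SD of library B-scores, and initial fluorescence ratio not above library mean plus 5 SD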;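 note: positive B-score marks a calcium rise read as TRPC4 activation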
Target sequence (Q9QUQ5 whole entry, looked up): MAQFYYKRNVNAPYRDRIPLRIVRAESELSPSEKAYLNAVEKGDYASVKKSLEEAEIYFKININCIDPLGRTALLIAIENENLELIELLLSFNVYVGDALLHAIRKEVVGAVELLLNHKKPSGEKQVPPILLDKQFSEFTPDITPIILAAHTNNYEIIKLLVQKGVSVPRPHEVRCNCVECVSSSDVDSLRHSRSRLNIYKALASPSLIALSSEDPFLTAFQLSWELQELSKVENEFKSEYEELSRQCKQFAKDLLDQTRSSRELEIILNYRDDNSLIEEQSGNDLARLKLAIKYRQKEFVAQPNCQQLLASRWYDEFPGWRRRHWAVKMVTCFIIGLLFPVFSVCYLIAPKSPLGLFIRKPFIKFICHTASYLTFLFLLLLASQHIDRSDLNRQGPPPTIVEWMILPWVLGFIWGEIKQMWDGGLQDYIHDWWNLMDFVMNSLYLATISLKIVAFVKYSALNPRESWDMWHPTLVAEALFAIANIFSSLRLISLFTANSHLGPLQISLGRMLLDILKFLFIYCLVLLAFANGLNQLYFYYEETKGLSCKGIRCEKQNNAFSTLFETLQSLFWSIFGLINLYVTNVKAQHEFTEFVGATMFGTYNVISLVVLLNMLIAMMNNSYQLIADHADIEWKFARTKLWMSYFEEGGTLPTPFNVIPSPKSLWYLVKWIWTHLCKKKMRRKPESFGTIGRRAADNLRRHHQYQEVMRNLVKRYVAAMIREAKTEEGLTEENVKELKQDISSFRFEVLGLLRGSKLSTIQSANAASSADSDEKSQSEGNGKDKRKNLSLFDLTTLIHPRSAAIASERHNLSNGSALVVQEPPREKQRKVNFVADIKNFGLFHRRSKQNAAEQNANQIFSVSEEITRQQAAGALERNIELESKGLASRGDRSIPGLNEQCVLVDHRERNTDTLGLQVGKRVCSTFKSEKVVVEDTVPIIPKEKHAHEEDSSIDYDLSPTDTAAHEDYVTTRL
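Assay system – TRPC4beta and mu-opioid receptor HEK293 stable cells · Measured by – Fluo4 fluorescence, kinetic · Schedule – dye loading 45 min room temperature, 110 s kinetic read · Read-out – B-scored integrated calcium fluorescence ratio · Controls – buffer and maximal DAMGO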
TRPC4 potent: TRPC4 (mouse) allosteric potentiation; Q9QUQ5; HEK293 TRPC4beta/mu-opioid, DAMGO EC20, Fluo-4 Ca2+ flux; stronger effect = higher value; B-score at 10 µM; 310,000 compounds, 0.42% hits;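 active = B-score of calcium response area above 5 SD of library B-scores, with initial fluorescence ratio within 5 SD of library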;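 note: B-score of integrated fluorescence ratio over time as area under calcium response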
TRPC4 inh: TRPC4 (mouse) channel inhibition; Q9QUQ5; HEK293 TRPC4beta/mu-opioid, DAMGO-evoked Fluo4 calcium flux; stronger effect = lower value; B-score at 10 µM; 300,000 compounds, 0.39% hits; AID 2247;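 active = B-score over 3 SD under the library average, no early fluorescence shift, positive overall ratio signal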
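Assay system – HEK293 line stably carrying TRPC4beta and mu-opioid receptor · Doses – single dose · Detection – Fluo4 calcium-dye fluorescence, kinetic read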
The depositor's hits bear a star.

Results for CCCc1cc(=O)oc2cc(C)cc(OCC(=O)N3CCC(C(N)=O)CC3)c12 ?
TRPC6 inh: inactive; TRPC6 act: inactive; TRPC4 agonist: inactive; TRPC4 potent: inactive; TRPC4 inh: inactive

Results for COC(=O)[C@@]12CCCN1[C@H](c1ccc(-c3ccc(OC)cc3)cc1)[C@@H]1C(=O)N(C)C(=O)[C@@H]12 ?
TRPC6 inh: inactive; TRPC6 act: inactive; TRPC4 agonist: inactive; TRPC4 potent: 24*; TRPC4 inh: inactive

What do the screens show for `CCN(CC)CCCNC(=O)c1ccc2c(SCC(=O)O)c3c(nc2c1)CCC3`?
TRPC6 inh: inactive; TRPC6 act: inactive; TRPC4 agonist: inactive; TRPC4 potent: inactive; TRPC4 inh: inactive

How did CC(=O)C1=C(O)C(=O)N(Cc2ccccc2)C1c1ccc(F)cc1 (centres undefined) do in these assays?
TRPC6 inh: inactive; TRPC6 act: inactive; TRPC4 agonist: inactive; TRPC4 potent: inactive; TRPC4 inh: inactive

How did CN1C(=O)[C@@H]2[C@H](C1=O)[C@@H]1C(=O)Nc3ccccc3C(=O)N1[C@@H]2c1cccc(Br)c1 do in these assays?
TRPC6 inh: inactive; TRPC6 act: inactive; TRPC4 agonist: inactive; TRPC4 potent: inactive; TRPC4 inh: inactive

What do the screens show for `O=C(CN1C(=O)c2ccc([N+](=O)[O-])cc2C1=O)NCC1CCCO1` (centres undefined)?
TRPC6 inh: inactive; TRPC6 act: inactive; TRPC4 agonist: inactive; TRPC4 potent: inactive; TRPC4 inh: inactive

Results for CC(=O)NS(=O)(=O)c1ccc(NC(=O)CCC(=O)Oc2ccc(C)cc2)cc1 ?
TRPC6 inh: inactive; TRPC6 act: inactive; TRPC4 agonist: inactive; TRPC4 potent: 11*; TRPC4 inh: inactive

Results for COc1ccc2[nH]c(=O)c(-c3nnn(-c4ccc(Cl)c(Cl)c4)n3)cc2c1 ?
TRPC6 inh: inactive; TRPC6 act: inactive; TRPC4 agonist: inactive; TRPC4 potent: inactive; TRPC4 inh: inactive

Results for COc1ccc2cc3cc(C(=O)NCCN4CCN(Cc5ccccc5)CC4)oc3nc2c1 ?
TRPC6 inh: inactive; TRPC6 act: inactive; TRPC4 agonist: inactive; TRPC4 potent: inactive; TRPC4 inh: -6*

What do the screens show for `C[N+]1(C)CCC(=C2c3ccccc3CC(=O)c3sccc32)CC1`?
TRPC6 inh: -6.4*; TRPC6 act: inactive; TRPC4 agonist: inactive; TRPC4 potent: inactive; TRPC4 inh: inactive

What do the screens show for `COc1cc2c(cc1OC)C(C)N(C(=O)C(NC(=O)c1ccccc1)C(C)C)CC2` (centres undefined)?
TRPC6 inh: inactive; TRPC6 act: inactive; TRPC4 agonist: 96*; TRPC4 potent: inactive; TRPC4 inh: inactive

Results for O=C(Cc1nc2ccccc2[nH]1)c1ccc(Br)cc1 ?
TRPC6 inh: inactive; TRPC6 act: inactive; TRPC4 agonist: 72*; TRPC4 potent: inactive; TRPC4 inh: inactive

What do the screens show for `Cc1ccc(CN2CCN(Cc3c(C)nn(-c4ccc(F)cc4)c3C)CC2CCO)o1` (centres undefined)?
TRPC6 inh: inactive; TRPC6 act: inactive; TRPC4 agonist: inactive; TRPC4 potent: inactive; TRPC4 inh: inactive

Results for CCc1ccc(NC(=O)N2CCN(C(=O)C3CCCO3)CC2)cc1 (centres undefined) ?
TRPC6 inh: inactive; TRPC6 act: inactive; TRPC4 agonist: inactive; TRPC4 potent: inactive; TRPC4 inh: inactive

How did Cc1ccc(C(=O)Nc2c(-c3cccs3)nc3cc(C)ccn23)cc1 do in these assays?
TRPC6 inh: inactive; TRPC6 act: inactive; TRPC4 agonist: inactive; TRPC4 potent: inactive; TRPC4 inh: inactive

What do the screens show for `COc1cccc(NCc2ccc([N+](=O)[O-])s2)c1`?
TRPC6 inh: inactive; TRPC6 act: inactive; TRPC4 agonist: inactive; TRPC4 potent: inactive; TRPC4 inh: -6*

Results for CCCCc1cc(O)c(CCCC)c(O)c1 ?
TRPC6 inh: inactive; TRPC6 act: inactive; TRPC4 agonist: 65*; TRPC4 potent: 11*; TRPC4 inh: inactive

Results for CC(C)C[C@@H](COc1ccccc1)N1CCN(Cc2ccccc2)CCC1=O ?
TRPC6 inh: inactive; TRPC6 act: inactive; TRPC4 agonist: 52*; TRPC4 potent: inactive; TRPC4 inh: inactive
